Series [1] is described as follows: Lipophilicity, log D of compound at pH 7.4 incubated for 20 hrs by HPLC analysis. Conditions: buffer. It counts as physicochemical.
Series [2] is described as follows: Selectivity ratio, ratio of IC50 for displacement of fluorescent tracer 4-(4-(1-(4-(1-(6-(3-carboxylato-4-(3-iminio-3H-xanthen-9-yl)benzamido)hexyl)-4,5-dihydro-1H-pyrrol-3-yl)butyl)piperidin-1-ium-4-yl)phenyl)-7-(4-(trifluoromethyl)phenyl)-2-naphthoate from mouse P2Y14R stably expressed in human HEK293 cells to IC50 for displacement of fluorescent tracer 4-(4-(1-(4-(1-(6-(3-carboxylato-4-(3-iminio-3H-xanthen-9-yl)benzamido)hexyl)-4,5-dihydro-1H-pyrrol-3-yl)butyl)piperidin-1-ium-4-yl)phenyl)-7-(4-(trifluoromethyl)phenyl)-2-naphthoate from human P2Y14R stably expressed in CHO cells. It counts as cell-based.

The target of series [3] is T1, P2Y purinoceptor 14 (Homo sapiens, UniProt Q15391).
T1 sequence (Q15391 whole entry): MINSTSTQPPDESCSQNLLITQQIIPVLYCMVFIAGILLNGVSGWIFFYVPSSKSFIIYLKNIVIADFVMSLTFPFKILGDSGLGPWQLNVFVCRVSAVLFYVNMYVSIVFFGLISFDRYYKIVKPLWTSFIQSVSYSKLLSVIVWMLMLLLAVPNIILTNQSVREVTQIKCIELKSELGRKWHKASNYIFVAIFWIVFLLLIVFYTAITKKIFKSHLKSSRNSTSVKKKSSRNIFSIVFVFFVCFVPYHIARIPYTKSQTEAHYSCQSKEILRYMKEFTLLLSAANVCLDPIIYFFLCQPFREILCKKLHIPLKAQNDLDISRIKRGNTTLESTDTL
Kind of series: Displacement of fluorescent tracer 4-(4-(1-(4-(1-(6-(3-carboxylato-4-(3-iminio-3H-xanthen-9-yl)benzamido)hexyl)-4,5-dihydro-1H-pyrrol-3-yl)butyl)piperidin-1-ium-4-yl)phenyl)-7-(4-(trifluoromethyl)phenyl)-2-naphthoate from human P2Y14R stably expressed in CHO cells assessed as inhibition constant by flow cytometry. It counts as cell-based. The essentials: (§1)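 Whole-cell competitive binding: CHO cells expressing hP2Y14R (or HEK-293 cells expressing mP2Y14R) incubated with AlexaFluor488-labelled antagonist tracer at 20 nM.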

The target in series [4] is T2, P2Y purinoceptor 14 (Mus musculus, UniProt Q9ESG6).
T2 sequence (Q9ESG6 whole entry): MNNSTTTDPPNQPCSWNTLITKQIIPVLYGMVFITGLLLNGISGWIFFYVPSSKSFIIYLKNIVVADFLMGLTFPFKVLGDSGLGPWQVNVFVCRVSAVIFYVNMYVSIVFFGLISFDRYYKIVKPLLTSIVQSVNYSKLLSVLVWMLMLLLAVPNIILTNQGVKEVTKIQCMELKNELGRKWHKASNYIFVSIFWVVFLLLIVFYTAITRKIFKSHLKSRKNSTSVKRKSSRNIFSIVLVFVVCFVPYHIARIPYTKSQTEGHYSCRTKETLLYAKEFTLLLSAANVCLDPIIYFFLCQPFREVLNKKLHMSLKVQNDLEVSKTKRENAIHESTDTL
As to the kind of experiment: Displacement of fluorescent tracer 4-(4-(1-(4-(1-(6-(3-carboxylato-4-(3-iminio-3H-xanthen-9-yl)benzamido)hexyl)-4,5-dihydro-1H-pyrrol-3-yl)butyl)piperidin-1-ium-4-yl)phenyl)-7-(4-(trifluoromethyl)phenyl)-2-naphthoate from mouse P2Y14R stably expressed in human HEK293 cells by flow cytometry. Format: cell-based. The essentials:
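Whole-cell competitive binding: CHO cells expressing hP2Y14R (or HEK-293 cells expressing mP2Y14R) incubated with AlexaFluor488-labelled antagonist tracer at 20 nM. […] Ki derived by dividing IC50 by 1.72.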
A general note: In flow cytometry, cells or beads pass a laser one at a time.

Series [5] deals with T1, P2Y purinoceptor 14. Kind of series: Displacement of fluorescent tracer 4-(4-(1-(4-(1-(6-(3-carboxylato-4-(3-iminio-3H-xanthen-9-yl)benzamido)hexyl)-4,5-dihydro-1H-pyrrol-3-yl)butyl)piperidin-1-ium-4-yl)phenyl)-7-(4-(trifluoromethyl)phenyl)-2-naphthoate from human P2Y14R stably expressed in CHO cells by flow cytometry. Format: cell-based. An outline of the steps: as §1

Series [6] relates to Mus musculus. Kind of series: Antiallodynic activity in CCI surgery neuropathic pain Hsd:ICR mouse model assessed as reversal of mechano-allodynia by measuring paw withdrawal threshold at 10 micromol/kg,po and measured upto 6 hrs by von frey test. It counts as functional, organism-based. Conditions: dose 10.0 µmol/kg. The essentials:
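CCI neuropathic pain in adult male CD-1 mice. Single oral gavage dose of 10 μmol/kg on day 7 post-surgery. Vehicle 5% DMSO + 10% (Kolliphor HS 15:DMSO 5:95) in 0.5% methylcellulose, 0.2 mL. Von Frey paw withdrawal threshold on both hindpaws. Mean ± SD; two-way ANOVA with Dunnett's test.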

In series [7] the test system is Mus musculus. As to the kind of experiment: Antiallodynic activity in CCI surgery neuropathic pain Hsd:ICR mouse model assessed as reversal of mechano-allodynia by measuring paw withdrawal threshold at 10 micromol/kg,ip and measured upto 5 days by von frey test. Format: functional, organism-based. Conditions: dose 10.0 µmol/kg, time <= 5.0 day. The essentials:
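CCI neuropathic pain in adult male Hsd:ICR (CD-1) mice (20–30 g). Single i.p. injection on day 7 after sciatic nerve constriction, at peak pain. Vehicle 10% (Kolliphor HS 15:DMSO 5:95) in saline, 0.2 mL. Paw withdrawal threshold by von Frey filaments on ipsilateral and contralateral hindpaws. Mean ± SD; two-way ANOVA with Dunnett's test versus day 0 and day 7.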

The test system of series [8] is Mus musculus. As to the kind of experiment: Anti-asthmatic activity against OVA/Aspergillus-sensitized protease-mediated C57BL/6J mouse model allergic asthma assessed as reduction in macrophages in BAL fluid at 10 mg/kg,ip followed by 0.5 hrs OVA challenge and measured after 48 hrs. Format: functional, organism-based. Conditions: time 48.5 hrs.
Series [9] has as its system Mus musculus. As to the kind of experiment: Anti-asthmatic activity against OVA/Aspergillus-sensitized protease-mediated C57BL/6J mouse model allergic asthma assessed as reduction in neutrophils in BAL fluid at 10 mg/kg,ip followed by 0.5 hrs OVA challenge and measured after 48 hrs. Format: functional, organism-based. Conditions: time 48.5 hrs.
The test system of series [10] is Mus musculus. As to the kind of experiment: Anti-asthmatic activity against OVA/Aspergillus-sensitized protease-mediated C57BL/6J mouse model allergic asthma assessed as reduction in lymphocytes in BAL fluid at 10 mg/kg,ip followed by 0.5 hrs OVA challenge and measured after 48 hrs. Conditions: time 48.5 hrs. Format: functional, organism-based.
In series [11] the test system is Mus musculus. Kind of series: Anti-asthmatic activity against OVA/Aspergillus-sensitized protease-mediated C57BL/6J mouse model allergic asthma assessed as reduction in airway eosinophilia in BAL fluid at 10 mg/kg,ip followed by 0.5 hrs OVA challenge and measured after 48 hrs. It counts as functional, organism-based. The following applies: time 48.5 hrs.

The structures appear in SMILES notation. Calls of active or inactive are those of the source.

For orientation: logD means the decadic logarithm of the distribution of all forms, ionised or not, between an organic phase and buffer at a given pH. The low end stands for a more hydrophilic compound, the high end for a more lipophilic compound. Broadly, the Ki is the dissociation constant of the complex between target and ligand, obtained from inhibition or displacement. By IC50 is commonly meant the concentration that inhibits the measured activity by half. With `O=C(O)c1cc(-c2ccc(C3=C[C@H]4CNC[C@@H]4C3)cc2)c2ccc(-c3ccc(C(F)(F)F)cc3)cc2c1` (racemic), the logD at 20 h in [1] came out at 2.2. The Ratio IC50 in series [2] was determined as 0.336. The inhibitory constant (Ki) in series [3] was determined as 9.65 nM. The IC50 in series [4] came out at 5.57 nM.

Regarding `O=C(O)c1cc(-c2ccc(C3CCNC3)cc2)c2ccc(-c3ccc(C(F)(F)F)cc3)cc2c1` (racemic), the logD at 20 h in series [1] is 1.6.

Turning to `O=C(O)c1cc(-c2ccc(C3CNC3)cc2)c2ccc(-c3ccc(C(F)(F)F)cc3)cc2c1`, the logD at 20 h in [1] was determined as 1.4. In addition, in [3], the Ki came out at 38.3 nM.

In series [1], `O=C(O)c1cc(-c2ccc([C@@H]3[C@@H]4CNC[C@H]3C4)cc2)c2ccc(-c3ccc(C(F)(F)F)cc3)cc2c1` gave a logD at 20 h of 2.8. Moreover, the Ki in [3] was 305 nM. This molecule also returned an IC50 in series [5] of 524 nM.

`O=C(O)c1cc(-c2ccc(C3CC4(CNC4)C3)cc2)c2ccc(-c3ccc(C(F)(F)F)cc3)cc2c1`: in series [1], the logD at 20 h turned out to be 1.9. For the same molecule, the Ki in [3] was 27.1 nM.

With `CCOC(=O)N1C[C@H]2C[C@@H]1C[C@@H]2c1ccc(-c2cc(C(=O)OCC(=O)N(C)C)cc3cc(-c4ccc(C(F)(F)F)cc4)ccc23)cc1`, the outcome in [6] and in series [7] was Active.

In the case of `O=C(O)c1cc(-c2ccc(C3(O)CC4(CNC4)C3)cc2)c2ccc(-c3ccc(C(F)(F)F)cc3)cc2c1`, in series [1], the logD at 20 h was 0.81. Besides, in series [3], the Ki came to 12.1 nM.

Consider `CN(C)C(=O)COC(=O)c1cc(-c2ccc([C@]3(O)[C@@H]4CNC[C@H]3C4)cc2)c2ccc(-c3ccc(C(F)(F)F)cc3)cc2c1`, for which the Ki in series [3] is 2800 nM. The IC50 in series [5] was found to be 4810 nM.

As to `CC(C)(C)OC(=O)NCCCCCCn1cc(CCCCN2CCC(c3ccc(-c4cc(C(=O)O)cc5cc(-c6ccc(C(F)(F)F)cc6)ccc45)cc3)CC2)nn1`, in [3], the inhibition constant Ki came out at 247 nM. The IC50 in [5] was 424 nM.

Consider `CCOC(=O)N1C[C@H]2C[C@@H](C1)[C@@]2(O)c1ccc(-c2cc(C(=O)O)cc3cc(-c4ccc(C(F)(F)F)cc4)ccc23)cc1`, for which the Ki in [3] was 47.4 nM. In [5], the IC50 was 81.6 nM.

Molecule `COC1(c2ccc(-c3cc(C(=O)O)cc4cc(-c5ccc(C(F)(F)F)cc5)ccc34)cc2)CC2(CNC2)C1` yielded a log distribution coefficient (logD) at 20 h in series [1] of 1.8. The Ki in series [3] worked out at 27 nM. This molecule also displayed an IC50 in series [5] of 46.5 nM.

For the molecule `O=C(O)c1cc(-c2ccc(C3(O)CCCNCCC3)cc2)c2ccc(-c3ccc(C(F)(F)F)cc3)cc2c1`, in series [3], the Ki was found to be 1030 nM.

As for `CCOC(=O)N1C[C@H]2C[C@@H](C1)[C@@]2(O)c1ccc(-c2cc(C(=O)OCC(=O)N(C)C)cc3cc(-c4ccc(C(F)(F)F)cc4)ccc23)cc1`, the result in series [6] and in [7] was Active. Besides, the result in series [8], in [9], in series [10] and in [11] was inactive.

Regarding `O=C(O)c1cc(-c2ccc(/C3=C/CCNCCC3)cc2)c2ccc(-c3ccc(C(F)(F)F)cc3)cc2c1`, the logD at 20 h in series [1] was determined as 2.9. The Ki in series [3] was determined as 34 nM. Further, the IC50 in series [5] turned out to be 58.4 nM.

Consider `O=C(O)c1cc(-c2ccc(C3C[C@H]4CNC[C@@H]4C3)cc2)c2ccc(-c3ccc(C(F)(F)F)cc3)cc2c1` (racemic), for which the logD at 20 h in series [1] worked out at 2.4. In series [3], the Ki is 18.6 nM.

As for `NCCCCCCn1cc(CCCCN2CCC(c3ccc(-c4cc(C(=O)O)cc5cc(-c6ccc(C(F)(F)F)cc6)ccc45)cc3)CC2)nn1`, the Ki in [3] was 67.4 nM. The molecule also had an IC50 in [5] of 116 nM.

Consider `O=C(O)c1cc(-c2ccc(C3CCCNCCC3)cc2)c2ccc(-c3ccc(C(F)(F)F)cc3)cc2c1`, for which, in [1], the logD at 20 h stood at 2.5. The Ratio IC50 in series [2] stood at 0.627. The Ki in series [3] is 10.8 nM. For the same molecule, the results for the IC50 in [4] and in series [5] were 11.6 nM and 18.5 nM, respectively.
